Published values gathered from unrelated publications.
Lines come from different studies, so protocols differ.
Target: Serine/threonine-protein kinase PAK 4 (PAK4, Homo sapiens, UniProt O96013)

SMILES	read-out	mode	method	tested at	measurement	value
CCN(CC)c1ccc(C2=NNC(=O)CC2C)cc1[N+](=O)[O-] (stereo not shown)	enzyme activity	inhibitor	–	10 µM	remaining activity	98%
Cc1sc(C(=O)NC2COC2)cc1-n1cc(NC(=O)Nc2c(F)cccc2Cl)cn1	enzyme activity	inhibitor	–	10 µM	remaining activity	106%
COc1cc2c(N3CCN(C(=O)Nc4ccc(OC(C)C)cc4)CC3)ncnc2cc1OCCCN1CCCCC1	cell-free assay	–	–	0.5 µM	remaining signal	103%
COc1cc(-c2cc(-c3ccc(N4CCNCC4)cc3)cnc2C)cc(OC)c1OC	enzyme activity	inhibitor	–	0.1 µM	inhibition	1%
Nc1cnc(N2CCc3cc(S(=O)(=O)Nc4c(F)cc(Cl)cc4F)cc(N4CCCC4=O)c32)nc1	cell-free assay	–	competition with immobilised ligand	1 µM	remaining binding	89%
N#CCCc1ccc2c(c1)-c1[nH]c3ccc([N+](=O)[O-])cc3c1CC(=O)N2	cell-free assay	–	–	0.5 µM	remaining signal	86.4%
Cc1ccc(NC(=O)c2ccc(C)c(C(F)(F)F)c2)cc1C#Cc1nn(C2CCC(O)CC2)c2ncnc(N)c12 (stereo not shown)	cell-free assay	–	–	10 µM	remaining signal	88%
Cc1cnc(NC2CCOCC2)nc1-n1cnc(C(=O)NC(CN)c2cc(F)cc(Cl)c2)c1 (stereo not shown)	enzyme activity	inhibitor	radiometric	1 µM	remaining activity	96%
Cc1ccc(C(=O)Nc2ccc(CN3CCN(C)CC3)c(C(F)(F)F)c2)cc1C#Cc1cnc2cccnn12	enzyme activity	inhibitor	–	23.5 nM	remaining activity	91%
Cc1c(NC(=O)c2cc(C(N)=O)nc3cc(F)ccc23)c(C(F)(F)F)nn1Cc1ccc(C(C)(C)C)cc1	cell-free assay	–	competition with immobilised ligand	1 µM	remaining binding	100%
CCN(CC)CCNC(=O)c1c(C)[nH]c(/C=C2\C(=O)Nc3ccc(F)cc32)c1C	enzyme activity	inhibitor	–	0.1 µM	remaining activity	90%
FC(F)(F)Oc1cccc(-c2cnc3ccc(-c4ccncc4)nn23)c1	enzyme activity	inhibitor	radiometric	1 µM	activity vs control	81%
Nc1ncnc2occ(-c3ccc(NC(=O)Nc4cc(C(F)(F)F)ccc4F)cc3)c12	cell-free assay	inhibitor	–	20 µM	remaining signal	61%
CC/C(=N\NC(=O)NCc1cccc(O)c1)c1ccc(O)c(C)c1O	enzyme activity	inhibitor	–	0.1 µM	inhibition	10.6%
CC(C)(C)c1nc2c(s1)c1nc(N)ncc1c1ccc(NS(=O)(=O)c3c(F)cccc3F)c(F)c12	enzyme activity	inhibitor	radiometric	1 µM	remaining activity	86%
CSc1nc(C)c(-c2ccnc(Nc3ccc(N4CCOCC4)cc3)c2)[nH]1	enzyme activity	inhibitor	–	10 µM	inhibition	-3.9%
CCCOc1ccc(OC)c(F)c1C(=O)c1ccc(C(=O)N[C@@H]2CNC[C@H]2NC(=O)c2ccc3[nH]ncc3c2)cc1	enzyme activity	inhibitor	–	10 µM	remaining activity	90%

SMILES	read-out	mode	method	tested at	measurement	value
CCN(CC)CCNC(=O)c1c(C)[nH]c(/C=C2\C(=O)Nc3ccc(F)cc32)c1C	enzyme activity	inhibitor	–	10 µM	inhibition	55%
CC(C)(O)[C@H]1CC[C@H](Nc2ccc3ncc(-c4cccc(C(F)(F)F)c4)n3n2)CC1	enzyme activity	inhibitor	–	1 µM	remaining activity	98%
CS(=O)(=O)N1CCCC(NC(=O)[C@H](CCC2CCCCC2)NC(=O)c2ccc(CNc3ncnc4c3nnn4-c3ccccc3)cc2)C1 (stereo partly shown)	cell-free assay	–	competition with immobilised ligand	0.1 µM	remaining binding	100%
Cc1ccc(Nc2nccc(N(C)c3ccc4c(C)n(C)nc4c3)n2)cc1S(N)(=O)=O	enzyme activity	inhibitor	–	0.3 µM	inhibition	-17%
Cc1[nH]c(/C=C2\C(=O)Nc3ccc(F)cc32)c(C)c1C(=O)N[C@H]1CCN(C(=O)N(C)C)C1	enzyme activity	inhibitor	–	0.1 µM	remaining activity	109%
COc1cc(Nc2cnc(C#N)c(O[C@H](C)CN(C)C)n2)ncc1-c1cnn(C)c1	enzyme activity	inhibitor	radiometric	1 µM	remaining activity	87%
Nc1nc(Nc2ccccc2)sc1C(=O)c1c(F)cccc1F	enzyme activity	inhibitor	–	10 µM	remaining activity	47%
CC1=C(C#N)C(c2ccc3c(c2)c(NC(=O)c2ccccc2C)nn3C)C(C#N)=C(C)N1	cell-free assay	–	competition with immobilised ligand	1 µM	remaining binding	100%
Nc1nc(NC2CCCCC2)sc1C(=O)c1ccccc1	enzyme activity	inhibitor	–	10 µM	remaining activity	88%
COc1cccc(CNC(=O)c2nc3scc(COCc4ccc(C(=O)O)cc4)c3c(=O)[nH]2)c1	cell-free assay	–	competition with immobilised ligand	1 µM	remaining binding	100%
Cn1c(=O)n(-c2ccc(C(C)(C)C#N)cc2)c2c3cc(-c4cnc5ccccc5c4)ccc3ncc21	enzyme activity	inhibitor	–	10 µM	remaining activity	87%
Cc1c[nH]c2nccc(Oc3c(F)cc(Nc4cc(Cl)nc(N)n4)cc3F)c12	cell-free assay	–	competition with immobilised ligand	0.1 µM	remaining binding	100%
CS(=O)(=O)Nc1cccc(-c2csc(NC(=O)CSc3nc4nccnc4c(=O)n3CCc3ccccc3)n2)c1	enzyme activity	inhibitor	–	10 µM	inhibition	4%
NS(=O)(=O)c1cc(NC(=O)C2(c3ccccc3Cl)CC2)ccc1Oc1cccc(Cl)c1	cell-free assay	–	competition with immobilised ligand	1 µM	remaining binding	74%
O=C1NC(=O)c2cc(Nc3ccc(F)cc3)c(Nc3ccc(F)cc3)cc21	cell-free assay	–	–	0.5 µM	remaining signal	95.1%
CSc1cccnc1N1CCN(Cc2nc3ccccc3[nH]2)CC1	cell-free assay	–	competition with immobilised ligand	1 µM	remaining binding	100%
CNC(=O)c1cc(Oc2ccc(NC(=O)Nc3ccc(Cl)c(C(F)(F)F)c3)cc2)ccn1	enzyme activity	inhibitor	–	10 µM	inhibition	-9%
